Assay outcomes as filed in PubChem BioAssay.
PGC1a acetyl inh: modulators of PGC1a acetylation; U2OS PGC1a acetylation, AlphaScreen anti-acetyl-lysine; with virally co-expressed GCN5 acetyltransferase; AID 651687; 350,000 tested, 0.17% active; inhibition, % at 15.6 µM;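 active = every replicate shows inhibition of at least 40%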;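 also: 0% = neutral control wells and 100% = positive control wells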
EWS-Fli inh: EWS/Fli transcriptional activity inhibition. 350,000 tested, 0.67% active. inhibition, % at 12.6 µM. A673 NR0B1-luciferase reporter, viability-normalised. AID 651661;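 active = mean inhibition of at least 50% after viability correction, with every replicate also passing that limit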;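 also: firefly luciferase signal divided by Alamar Blue viability fluorescence both relative to DMSO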
PAX8 reporter: lowers PAX8-driven luciferase in RMG-I cells; RMG-I TPO-luciferase reporter, SteadyGlo, 24 h; inhibition, % at 12.6 µM; 360,000 tested, 1.2% active; AID 652154;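 active = mean replicate inhibition at least 60% with every replicate also reaching 60%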;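 also: luciferase light reporting Pax8 driven TPO promoter activity; plate controls were median of neutral control wells for no effect and mitoxantrone controls for full effect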
HIV Env fusion: inhibitors of HIV Env-mediated cell fusion; AID 651610; inhibition, % at 12.3 µM; 360,000 tested, 1.1% active; HeLa-JRFL Env/CEM21 cell fusion, luciferase;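 active = mean replicate inhibition score of at least 50 and every replicate individually at or above 50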;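 also: 0% = plate neutral controls and 100% = maraviroc near 300 nM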
FGF22 binding: shifts melting point of recombinant human FGF22; Q9HCT0; recombinant FGF22 thermal shift, SYPRO orange fluorescence; percent of sucrose octasulfate shift, DMSO zero; activity (Tm shift, normalised), % at 9.99 µM; 340,000 tested, 1.5% active; AID 651658;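 active = mean Tm shift, scaled 0 neutral to 100 positive control, at about 1.3% or above, every replicate too, limit read from the data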
Target sequence (Q9HCT0 whole entry, looked up): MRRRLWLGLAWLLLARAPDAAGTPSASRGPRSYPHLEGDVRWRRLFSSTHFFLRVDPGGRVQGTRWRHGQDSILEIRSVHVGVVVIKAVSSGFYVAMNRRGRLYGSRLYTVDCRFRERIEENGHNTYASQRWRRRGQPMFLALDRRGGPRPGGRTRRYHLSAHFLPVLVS
FN deposit inh: fibronectin deposition inhibition; AH1F fibroblasts, Alexa488-fibronectin deposition fluorescence, overnight; inhibition, % at 12.6 µM; 350,000 tested, 0.086% active; AID 743247;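 active = mean inhibition across replicates of 30% or more, regardless of how many single replicates reach that level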;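 also: positive control wells lacked labelled fibronectin entirely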
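Assay system: AH1F fibroblast monolayer, labelled fibronectin deposition. Amount: 10000 cells per well. Also added: labelled fibronectin 24 nM. Compound: single-point pinned compound. Incubation: cell attachment 1 h, compound and FN exposure overnight. Detection: fluorescence after three HBSS washes, excitation 485 nm, emission 525 nm. Read-out: inhibition of fibronectin deposition signal.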
Numbers without * were called inactive; i = inactive; . = no result shown; [ ] = dose if it differs, or a comment. Shown are actives, neighbours in structure and some others; about 3.1% of the full set was active somewhere.

SMILES	PGC1a acetyl inh	EWS-Fli inh	PAX8 reporter	HIV Env fusion	FGF22 binding	FN deposit inh
COc1ccccc1C(=O)Nc1ccc2c(c1)OC[C@@H](C)N(C)C[C@H](C)[C@@H](OC)CN(C)C2=O	-5	-1	7	3[16.7 µM]	0	14
COc1ccc(CNC(=S)Nc2ccc(F)c(Cl)c2)cc1	-5	3	16	-11	1.7*	1
COc1ccc(C(=O)NC(C(=O)NCC(=O)Nc2c(C)cccc2C)C(C)C)cc1 (centres undefined)	0	3	-3	-10	44*	9
Cc1cc(C)n2nc(SCC(=O)N(Cc3ccccc3)C3CCS(=O)(=O)C3)nc2n1 (centres undefined)	5	-5	21	-3	43*	-26
O=C(c1ccccc1)N1CC[C@@H]2[C@@H](CO)Nc3ccc(C#Cc4cccc(F)c4)cc3[C@@H]21	16	-16	-8	.	0	-1
CCOC(=O)c1nnn(-c2ccc(OC)cc2)c1N	2	.	.	-69	.	32*
COC(=O)[C@]1(Cc2ccccc2)N[C@H](CN(C)C(=O)NC(C)C)[C@@H]2C(=O)N(C)C(=O)[C@@H]21	.	-2	4	10	44*	3
COc1ccc(CN(C)C[C@H]2OCCCC[C@@H](C)Oc3ccc(NS(=O)(=O)c4ccc(OC)cc4)cc3C(=O)N([C@@H](C)CO)C[C@@H]2C)cc1	-14	69*	24	-147[16.7 µM]	0	-20
O=C(NCC[C@H]1CC[C@H](NC(=O)c2ccccc2F)[C@H](CO)O1)c1ccc2c(c1)OCO2	-3	4	11	-6[16.7 µM]	0	4
Cc1ncsc1CCOC(=O)c1ccc(N2CCOCC2)c([N+](=O)[O-])c1	.	-11	19	-1	44*	0
COc1ccc(CCCC(=O)NCCc2ccccc2)c(C)c1	.	0	-13	89*	0	-3
CC(=O)Nc1ccc2c(c1)CC(=O)N(C)C[C@@H](C)[C@H](CN(C)S(C)(=O)=O)O2	.	.	.	.	.	-3
Cc1cc(C)cc(OCC(=O)OCC(=O)Nc2cc(S(=O)(=O)N3CCOCC3)ccc2Cl)c1	-17	-1	-4	-13	0	3
CN(C)C(=O)c1ccc(-c2ccc([C@@H]3[C@H]4CN(C(=O)C5CCC5)CCCCN4[C@H]3CO)cc2)cc1	-5	2	-2	.	0	.
O=C(N[C@@H]1CC[C@@H](CC(=O)N2CCC(Cc3ccccc3)CC2)O[C@H]1CO)c1cnccn1	2	-5	5	-2[16.7 µM]	0	9
CC(C)NC(=O)N(C)C[C@H]1Oc2ncc(-c3ccc(C(=O)N(C)C)cc3)cc2C(=O)N([C@H](C)CO)C[C@@H]1C	7	-3	.	-24[16.7 µM]	0	0
O=[N+]([O-])c1ccc(Sc2ccncn2)c([N+](=O)[O-])c1	.	33	105*	i	0	5
O=c1c2cccnc2n(-c2ccccc2)n1Cc1c(Cl)cccc1Cl	4	2	-15	-15	0	3
COc1ccc(-c2nnc(Nc3nc4c(OC)cccc4s3)o2)cc1	3	.	.	72*	.	.
Clc1ccc(-c2nnc(CNC3CC3)o2)cc1	19	-7	-15	1	43*	5
C/C=C/c1ccc([C@@H]2[C@@H](CO)N[C@@H]2CN(CC(C)C)C(=O)c2ccccn2)cc1	-5	11	1	.	0	5
CCCNC(=O)c1onc(CSc2ccncc2)c1C(=O)NCCC	.	11	6	13	0	2
C[C@H](NC(=O)C[C@H]1C[C@H]2c3cc(NC(=O)Nc4ccc(C(F)(F)F)cc4)ccc3O[C@H]2[C@@H](CO)O1)c1ccccc1	7	10	14	0[16.7 µM]	0	.
CO[C@H]1CN(C)C(=O)c2ccc(NC(=O)c3ccccc3F)cc2OC[C@H](C)N(C(C)=O)C[C@@H]1C	2	-6	3	.	0	7
COc1ccc(/C=N/Nc2cc(C)nc3ccc(OC)cc23)c(OC)c1	.	66*	87*	-29	0	-3
SMILES	PGC1a acetyl inh	EWS-Fli inh	PAX8 reporter	HIV Env fusion	FGF22 binding	FN deposit inh
Cc1onc(-c2c(F)cccc2Cl)c1C(=O)OCC(=O)NC(N)=O	-1	7	-3	-5	0	10
COc1ccc(/C=C2\CN(Cc3ccccc3)C/C(=C\c3ccc(OC)cc3OC)C2=O)c(OC)c1	28	.	93*	10	.	1
Nc1nonc1C(=O)NCCNCc1cc(Br)ccc1OCc1ccc(F)cc1	.	.	.	67*	.	8
COc1ccc(C(Nc2ccccn2)c2c(NC(=O)c3ccco3)sc(C)c2C)cc1OC (centres undefined)	-3	-18	-83	-152	44*	2
CCOc1ccc(-c2[nH]ncc2-c2ccc(OC)c(OC)c2)c(O)c1	-68	.	.	67*	.	0
COc1ccc(OC)c(N(CC(=O)NCCSC2CCCCC2)S(=O)(=O)c2ccccc2)c1	.	.	32	58*	0	.
C[C@H](CO)N1C[C@H](C)[C@@H](CN(C)S(=O)(=O)c2ccccc2)Oc2ncc(/C=C/c3ccccc3)cc2C1=O	-9	10	.	12[16.7 µM]	0	-1
C[C@H](CO)N1C[C@H](C)[C@H](CN(C)C(=O)Nc2ccccc2)Oc2ccc(NC(=O)Nc3ccc(C(F)(F)F)cc3)cc2C1=O	0	0	74*	.	0	.
Cc1cccc(-n2ncc3c(N4CCOCC4)ncnc32)c1	7	68*	47	-18	0	-7
C=CCC[C@@H](Cc1ccc(F)cc1)C(=O)OC[C@@H](NC(=O)[C@@H](CC=C)CC(=O)N[C@@H](CO)Cc1ccccc1)C(C)(C)C	-7	-1	33	-23	-1	-3
CNC[C@H]1Oc2cc(-c3ccccc3F)ccc2S(=O)(=O)N([C@H](C)CO)C[C@@H]1C	0	-5	-7	-18[16.7 µM]	0	5
CC(=O)Nc1cccc(-c2ccnc3c2CC(C)(C(=O)Nc2ccc(Cl)cc2)O3)c1 (centres undefined)	.	62*	56	-29	0	13
CC(C)CCCCCCCCCCCCC(=O)NCC(=O)NC1C(O)C(O)C(Nc2ncnc3nc[nH]c23)OC1C(O)CO (centres undefined)	96*	.	.	.	.	.
Cn1cnc(S(=O)(=O)N2C[C@H](O)COC[C@@H]3O[C@H](CC(=O)N4CCN(c5ccccc5)CC4)CC[C@H]32)c1	2	-9	7	17[16.7 µM]	0	4
C(=C\c1ccc2ccccc2n1)/c1ccccc1	.	74*	-7	-162	0	-12
O=C(C[C@@H]1CC[C@H]2[C@@H](COC[C@H](O)CN2CC2CCOCC2)O1)NCC1CCCCC1	0	1	-6	.	0	2
COc1ccccc1C#Cc1ccc2c(c1)O[C@@H](CN(C)Cc1ccncc1)[C@@H](C)CN([C@@H](C)CO)S2(=O)=O	-6	20	32	46*[16.7 µM]	0	.
Cc1cccc([C@@H]2[C@@H]3C(=O)N(Cc4ccccc4)C(=O)[C@@H]3[C@]3(Cc4ccc(Cl)cc4)C(=O)N(c4cccc(Br)c4)C(=O)N23)c1	.	2	4	-233	0	-2
